Laboratory results reported in PMC3733550 (Biochemical pharmacology, 2011).
Read-outs that look alike come from different tables or passages of the source. Marks after values point to notes of the source that are not given here.

Experiments:
[1] = tested on: ABCG2-expressing MDA-MD-231/R cells; assay: Re-sensitization of MDA-MB-231/R cells to mitoxantrone; type: cell-based, human
ABCG2 [2] = molecular target: T1, ABCG2 (Homo sapiens, UniProt Q9UNQ0); conditions: read-out: EC50 PhA; increasing PhA content in ABCG2 over-expressing MDA-MB-231/R cells; cited from earlier work
T1 sequence (Q9UNQ0 1-655): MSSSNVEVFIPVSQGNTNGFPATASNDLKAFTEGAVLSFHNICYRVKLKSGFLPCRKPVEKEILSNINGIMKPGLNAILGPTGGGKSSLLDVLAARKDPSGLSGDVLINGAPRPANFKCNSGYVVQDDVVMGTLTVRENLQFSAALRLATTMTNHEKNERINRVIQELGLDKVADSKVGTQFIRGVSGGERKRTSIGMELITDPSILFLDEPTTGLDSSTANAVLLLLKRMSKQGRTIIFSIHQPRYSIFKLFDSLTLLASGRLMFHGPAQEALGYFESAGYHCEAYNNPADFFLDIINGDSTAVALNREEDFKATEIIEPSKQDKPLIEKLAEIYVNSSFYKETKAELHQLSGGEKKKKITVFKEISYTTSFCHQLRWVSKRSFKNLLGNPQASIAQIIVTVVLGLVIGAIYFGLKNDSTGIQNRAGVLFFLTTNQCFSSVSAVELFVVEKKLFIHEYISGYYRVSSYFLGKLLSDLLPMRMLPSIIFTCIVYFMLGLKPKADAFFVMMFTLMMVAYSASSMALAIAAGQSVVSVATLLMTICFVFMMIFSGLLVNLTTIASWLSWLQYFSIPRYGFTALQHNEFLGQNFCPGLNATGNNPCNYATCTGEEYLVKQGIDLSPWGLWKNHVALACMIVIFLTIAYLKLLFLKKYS

MDA-MB-231/V cells = assay: Growth inhibition by mitoxantrone in parental MDA-MB-231/V cells; type: cell-based; conditions: Homo sapiens, MDA-MB-231, 72 h, read-out: IC50 value of MX in MDA-MB-231/V cells
[3] = tested on: ABCG2 expression in MDA-MB-231/R cells; assay: Western blot analysis of ABCG2 protein levels in MDA-MB-231/R cells; type: cell-based, human; conditions: 72 h; A-2 0.5 μM or 1 μM; MX 0.1 μM
MDA-MB-231/V = assay: Cell cytotoxicity by MTT assay on MDA-MB-231/V cells; type: cell-based, human; conditions: % of control cells (1% DMSO)
Summary of the method: (§1)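 Cells grown in RPMI 1640 with 10% FBS and 1.0 mg/ml geneticin at 37°C, 5% CO2, and used within 10 passages. 10^4 cells/well were seeded for 24 h, then exposed for 72 h to test compound (5 or 10 μM; 1% v/v DMSO final). After a PBS wash, MTT was added (3 h, 37°C), formazan dissolved in DMSO, and A590 read. Viability is % of 1% DMSO controls, mean (SD) of three independent determinations.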

MDA-MB-231/R = assay: Cell cytotoxicity by MTT assay on MDA-MB-231/R cells; type: cell-based, human; conditions: % of control cells (1% DMSO)
Summary of the method: as §1

ABCG2 [4] = molecular target: T1, ABCG2; assay: Photoaffinity labeling of ABCG2 with [125I]-IAAP in MCF-7 FLV1000 membranes; type: binding; conditions: test compound 5 μM
ABCG2 [5] = molecular target: T1, ABCG2; assay: ABCG2 ATPase assay; type: biochemical

COc1ccc2c3c([nH]c2c1)[C@H](C=C(C)C)N1C(=O)[C@@H]2CCCN2C(=O)[C@@H]1C3 [FTC, fumitremorgin C]
Resistance index ([1]; MX + test compound 0.05 μM, IC50 of MX R cells + test compound / IC50 of MX V cells): 7.4
EC50 (ABCG2 [2]): 1.3 µM

O=C1c2c(O)ccc(O)c2C(=O)c2c(NCCNCCO)ccc(NCCNCCO)c21 [Mitoxantrone]
IC50 ([1]; Homo sapiens, MDA-MB-231, 72 h, read-out: IC50 of mitoxantrone): 0.92 µM
IC50 (MDA-MB-231/V cells): 0.07 µM
Effect on ABCG2 protein levels in R cells [3]: no effect

O=C1/C(=C/c2ccccc2)Oc2ccccc21 [UA-1]
% Viability MDA-MB-231/V 5 μM (MDA-MB-231/V; 5 μM): 98 (9) ^d %
% Viability MDA-MB-231/V 10 μM (MDA-MB-231/V; 10 μM): 103 (7) ^c %
% Viability MDA-MB-231/R 5 μM (MDA-MB-231/R; 5 μM): 68 (10) ^d %
% Viability MDA-MB-231/R 10 μM (MDA-MB-231/R; 10 μM): 60 (8) ^c %
Effect on photolabelling of ABCG2 by [125I]-IAAP (in words) (ABCG2 [4]): minimal changes
ATPase activity (fold stimulation) (ABCG2 [5]): 2.8 fold
EC50 (ABCG2 [5]): 0.19 µM
